Test results from ChEMBL document CHEMBL4811225 (J Med Chem, 2021).
Where a SMILES comes first, the peptide text is derived from it. Bridges are numbered along the chain shown (N, C = ends).

Columns and labels:
[1] = target: Neuronal acetylcholine receptor; alpha4/beta2 (Rattus norvegicus, UniProt P09483+P12390); format: cell-based, Oocyte
[2] = target: Neuronal acetylcholine receptor; alpha3/alpha6/beta2/beta3 (Homo sapiens, UniProt P17787+P32297+Q05901+Q15825); assay: Inhibition of human alpha6/alpha3beta2beta3 nAChR expressed in Xenopus laevis oocytes assessed as inhibition of acetylcholine-induced current response by two-electrode voltage-clamp method; format: cell-based, Oocyte
How it was run: (§1)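 Two-electrode voltage clamp of stage IV–V oocytes 1–5 days after equal-ratio cRNA injection; ACh 100 μM (β2-containing subtypes, α9α10), 1 s every 60 s in frog saline. Peptide perfused up to 1 μM, responses normalized to mean of three control responses; above 1 μM, 5 min static bath. IC50 with 95% CI; n = oocytes.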

[3] = target: Neuronal acetylcholine receptor subunit alpha-7 (Rattus norvegicus) (UniProt Q05941); assay: Inhibition of rat alpha7 nAChR expressed in Xenopus laevis oocytes assessed as inhibition of acetylcholine-induced current response at 10 uM by two-electrode voltage-clamp method relative to control; format: cell-based; conditions: Oocyte
How it was run: (§2)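 Stage IV–V X. laevis oocytes expressing equal-ratio cRNAs of α2β4, α3β4, α4β4 or α7 subunits; TEVC 1–5 days after injection. ACh 300 μM, 1 s at 60 s intervals. 10 μM peptide as 5 min static bath, normalized to ACh response after 5 min bath of control saline; mean ± SD, n = 4.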

[4] = species: Rattus norvegicus; assay: Selectivity ratio of IC50 for rat alpha7 nAChR to IC50 for rat alpha6/alpha3beta4 nAChR
How it was run: (§3)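 Ratio of each subtype's IC50, from TEVC inhibition of ACh-evoked currents in X. laevis oocytes, to the IC50 at the same species' α6/α3β4 nAChR; IC50 values with 95% CI, n = number of oocytes.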

[5] = target: Nicotinic acetylcholine receptor alpha6/alpha3/beta4 (Rattus norvegicus) (UniProt P04757+P12392+P43143); assay: Inhibition of rat alpha6beta4 nAChR expressed in Xenopus laevis oocytes assessed as recovery of acethylcholine-evoked currents at 10 uM treated for 10 mins followed by compound washout by two-electrode voltage-clamp method relative to control; format: cell-based; set-up: scale not given: the % may be the effect or the level left; conditions: Oocyte
[6] = species: Homo sapiens; assay: Selectivity ratio of IC50 for human alpha4beta2 nAChR to IC50 for human alpha6/alpha3beta4 nAChR
How it was run: as §3

[7] = species: Rattus norvegicus; assay: Selectivity ratio of IC50 for rat alpha2beta2 nAChR to IC50 for rat alpha6/alpha3beta4 nAChR
How it was run: as §3

[8] = species: Rattus norvegicus; assay: Selectivity ratio of IC50 for rat alpha2beta4 nAChR to IC50 for rat alpha6/alpha3beta4 nAChR
How it was run: as §3

[9] = target: Neuronal acetylcholine receptor; alpha2/beta2 (Rattus norvegicus) (UniProt P12389+P12390); assay: Inhibition of rat alpha2beta2 nAChR expressed in Xenopus laevis oocytes assessed as inhibition of acetylcholine-induced current response at 10 uM by two-electrode voltage-clamp method relative to control; format: cell-based; conditions: Oocyte
How it was run: (§4)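 Oocytes (stage IV–V) injected with equal-ratio cRNAs of cloned subunits; TEVC 1–5 days post-injection. ACh 100 μM for β2-containing and α9α10 subtypes, 1 s pulses every 60 s. Peptide 10 μM in 5 min static bath; response normalized to ACh response after 5 min control-saline bath; mean ± SD, n = 4.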

[10] = Inhibition of human alpha4beta4 nAChR expressed in Xenopus laevis oocytes assessed as inhibition of acetylcholine-induced current response by two-electrode voltage-clamp method; format: cell-based; conditions: Oocyte
How it was run: (§5)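 TEVC on stage IV–V oocytes 1–5 days after equal-ratio cRNA injection (α2β4, α3β4, α4β4, α7). ACh 300 μM, 1 s pulses at 60 s intervals under frog saline perfusion. Peptide perfused to 1 μM, normalized to average of three control responses; higher concentrations by 5 min static bath. IC50 with 95% CI, n oocytes.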

[11] = target: Neuronal acetylcholine receptor; alpha3/beta2 (Homo sapiens, UniProt P17787+P32297); assay: Inhibition of human alpha3beta2 nAChR expressed in Xenopus laevis oocytes assessed as inhibition of acetylcholine-induced current response at 10 uM by two-electrode voltage-clamp method relative to control; format: cell-based; conditions: Oocyte
How it was run: as §4

[12] = species: Homo sapiens; assay: Selectivity ratio of IC50 for human alpha7 nAChR to IC50 for human alpha6/alpha3beta4 nAChR
How it was run: as §3

[13] = species: Rattus norvegicus; assay: Selectivity ratio of IC50 for rat alpha4beta2 nAChR to IC50 for rat alpha6/alpha3beta4 nAChR
How it was run: as §3

[14] = species: Homo sapiens; assay: Selectivity ratio of IC50 for human alpha3beta2 nAChR to IC50 for human alpha6/alpha3beta4 nAChR
How it was run: as §3

[15] = target: Neuronal acetylcholine receptor; alpha2/beta4 (Homo sapiens, UniProt P30926+Q15822); assay: Inhibition of human alpha2beta4 nAChR expressed in Xenopus laevis oocytes assessed as inhibition of acetylcholine-induced current response by two-electrode voltage-clamp method; format: cell-based, Oocyte
How it was run: as §5

[16] = species: Homo sapiens; assay: Selectivity ratio of IC50 for human alpha6/alpha3beta2beta3 nAChR to IC50 for human alpha6/alpha3beta4 nAChR
How it was run: as §3

[17] = target: Neuronal acetylcholine receptor subunit alpha-7 (Homo sapiens, UniProt P36544); assay: Inhibition of human alpha7 nAChR expressed in Xenopus laevis oocytes assessed as inhibition of acetylcholine-induced current response by two-electrode voltage-clamp method; format: cell-based, Oocyte
How it was run: as §5

[18] = target: Neuronal acetylcholine receptor; alpha4/beta4 (Rattus norvegicus) (UniProt P09483+P12392); assay: Inhibition of rat alpha4beta4 nAChR expressed in Xenopus laevis oocytes assessed as inhibition of acetylcholine-induced current response at 10 uM by two-electrode voltage-clamp method relative to control; format: cell-based; conditions: Oocyte
How it was run: as §2

[19] = target: Neuronal acetylcholine receptor; alpha2/beta2 (Rattus norvegicus, UniProt P12389+P12390); assay: Inhibition of rat alpha2beta2 nAChR expressed in Xenopus laevis oocytes assessed as inhibition of acetylcholine-induced current response by two-electrode voltage-clamp method; format: cell-based, Oocyte
How it was run: as §1

[20] = species: Rattus norvegicus; assay: Selectivity ratio of IC50 for rat alpha3beta4 nAChR to IC50 for rat alpha6/alpha3beta4 nAChR
How it was run: as §3

[21] = species: Homo sapiens; assay: Selectivity ratio of IC50 for human alpha1beta1deltaepsilon nAChR to IC50 for human alpha6/alpha3beta4 nAChR
How it was run: as §3

[22] = target: Neuronal acetylcholine receptor subunit alpha-7 (Rattus norvegicus, UniProt Q05941); format: cell-based, Oocyte
[23] = species: Homo sapiens; assay: Selectivity ratio of IC50 for human alpha3beta4 nAChR to IC50 for human alpha6/alpha3beta4 nAChR
How it was run: as §3

[24] = target: Nicotinic acetylcholine receptor alpha6/alpha3/beta2/beta3 (Rattus norvegicus, UniProt P04757+P12390+P12391+P43143); format: cell-based, Oocyte
[25] = target: Neuronal acetylcholine receptor subunit alpha-6/alpha-3 (Homo sapiens) (UniProt P32297+Q15825); assay: Inhibition of human alpha6beta4 nAChR expressed in Xenopus laevis oocytes assessed as recovery of acethylcholine-evoked currents at 10 uM treated for 10 mins followed by compound washout by two-electrode voltage-clamp method relative to control; format: cell-based; set-up: scale not given: the % may be the effect or the level left; conditions: Oocyte
[26] = target: Neuronal acetylcholine receptor; alpha4/beta4 (Rattus norvegicus, UniProt P09483+P12392); format: cell-based, Oocyte

Sequence of Neuronal acetylcholine receptor; alpha3/alpha6/beta2/beta3 (P17787 whole entry, the tested form may be a part): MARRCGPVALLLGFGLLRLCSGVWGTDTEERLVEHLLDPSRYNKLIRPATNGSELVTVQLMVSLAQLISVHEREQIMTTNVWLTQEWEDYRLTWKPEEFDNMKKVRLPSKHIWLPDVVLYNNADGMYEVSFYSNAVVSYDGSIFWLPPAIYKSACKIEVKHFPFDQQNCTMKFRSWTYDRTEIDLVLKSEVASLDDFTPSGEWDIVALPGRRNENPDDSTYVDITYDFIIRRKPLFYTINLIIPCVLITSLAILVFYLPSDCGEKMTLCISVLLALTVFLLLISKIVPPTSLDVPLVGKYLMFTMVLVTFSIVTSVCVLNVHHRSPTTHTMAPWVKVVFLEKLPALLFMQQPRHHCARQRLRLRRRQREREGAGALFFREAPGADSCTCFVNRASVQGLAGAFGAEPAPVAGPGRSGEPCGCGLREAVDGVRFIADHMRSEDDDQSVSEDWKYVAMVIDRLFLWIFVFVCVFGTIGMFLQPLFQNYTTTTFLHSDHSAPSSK
Sequence of Neuronal acetylcholine receptor; alpha3/alpha6/beta2/beta3 (P32297 whole entry, the tested form may be a part): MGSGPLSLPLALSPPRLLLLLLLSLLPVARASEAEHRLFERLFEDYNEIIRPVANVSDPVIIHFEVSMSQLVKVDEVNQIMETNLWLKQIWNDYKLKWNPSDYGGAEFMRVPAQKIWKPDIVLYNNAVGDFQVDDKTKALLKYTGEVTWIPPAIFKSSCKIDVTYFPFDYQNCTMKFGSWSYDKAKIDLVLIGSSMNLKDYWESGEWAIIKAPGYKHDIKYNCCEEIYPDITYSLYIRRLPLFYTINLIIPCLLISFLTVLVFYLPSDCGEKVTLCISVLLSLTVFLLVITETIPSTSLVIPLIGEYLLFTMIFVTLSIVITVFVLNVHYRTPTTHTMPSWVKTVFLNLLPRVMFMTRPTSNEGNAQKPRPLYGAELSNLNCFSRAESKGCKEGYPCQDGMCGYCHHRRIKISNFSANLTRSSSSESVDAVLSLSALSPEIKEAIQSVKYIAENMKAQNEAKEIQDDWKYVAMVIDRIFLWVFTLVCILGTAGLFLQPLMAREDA
Sequence of Neuronal acetylcholine receptor; alpha3/alpha6/beta2/beta3 (Q15825 whole entry, the tested form may be a part): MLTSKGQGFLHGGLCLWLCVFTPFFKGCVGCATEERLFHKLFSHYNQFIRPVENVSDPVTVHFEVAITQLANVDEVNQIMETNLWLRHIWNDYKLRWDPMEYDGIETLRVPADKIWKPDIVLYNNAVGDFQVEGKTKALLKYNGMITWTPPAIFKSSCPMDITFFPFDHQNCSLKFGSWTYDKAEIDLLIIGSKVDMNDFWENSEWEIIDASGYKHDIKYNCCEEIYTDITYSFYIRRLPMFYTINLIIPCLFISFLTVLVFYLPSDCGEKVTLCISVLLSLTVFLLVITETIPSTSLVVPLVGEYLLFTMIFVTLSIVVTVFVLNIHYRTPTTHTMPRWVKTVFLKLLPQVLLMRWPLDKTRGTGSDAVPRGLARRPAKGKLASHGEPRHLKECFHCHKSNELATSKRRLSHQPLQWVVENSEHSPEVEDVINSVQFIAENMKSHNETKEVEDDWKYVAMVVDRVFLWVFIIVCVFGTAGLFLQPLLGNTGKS
Sequence of Neuronal acetylcholine receptor; alpha3/alpha6/beta2/beta3 (Q05901 whole entry, the tested form may be a part): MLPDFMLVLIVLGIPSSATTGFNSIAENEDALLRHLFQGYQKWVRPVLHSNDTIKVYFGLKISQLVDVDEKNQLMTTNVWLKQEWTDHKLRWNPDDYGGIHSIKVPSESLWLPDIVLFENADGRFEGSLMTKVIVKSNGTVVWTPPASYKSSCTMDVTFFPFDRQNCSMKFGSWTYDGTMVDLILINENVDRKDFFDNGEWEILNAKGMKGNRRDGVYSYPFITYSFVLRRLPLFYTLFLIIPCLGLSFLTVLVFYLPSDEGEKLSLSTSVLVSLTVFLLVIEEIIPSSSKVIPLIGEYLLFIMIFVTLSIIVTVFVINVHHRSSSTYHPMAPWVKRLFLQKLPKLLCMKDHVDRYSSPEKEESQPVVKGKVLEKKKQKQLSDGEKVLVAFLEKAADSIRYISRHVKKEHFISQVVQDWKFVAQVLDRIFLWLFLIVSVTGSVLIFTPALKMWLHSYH
Sequence of Neuronal acetylcholine receptor subunit alpha-7 (Homo sapiens, UniProt P36544) (P36544 whole entry): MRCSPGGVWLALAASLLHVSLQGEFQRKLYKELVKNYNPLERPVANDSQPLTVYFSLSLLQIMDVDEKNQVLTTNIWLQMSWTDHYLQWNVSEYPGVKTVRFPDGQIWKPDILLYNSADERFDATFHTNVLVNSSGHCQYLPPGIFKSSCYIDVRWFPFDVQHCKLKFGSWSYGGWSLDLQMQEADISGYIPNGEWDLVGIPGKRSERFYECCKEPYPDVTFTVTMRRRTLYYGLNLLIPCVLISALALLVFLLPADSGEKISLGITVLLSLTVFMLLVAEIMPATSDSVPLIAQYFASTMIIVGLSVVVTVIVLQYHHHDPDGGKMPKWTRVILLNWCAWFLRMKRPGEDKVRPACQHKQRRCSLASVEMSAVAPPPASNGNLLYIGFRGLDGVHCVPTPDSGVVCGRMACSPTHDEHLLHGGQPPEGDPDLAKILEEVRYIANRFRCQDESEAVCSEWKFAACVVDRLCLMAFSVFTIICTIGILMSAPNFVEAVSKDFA
Sequence of Nicotinic acetylcholine receptor alpha6/alpha3/beta2/beta3 (P04757 whole entry): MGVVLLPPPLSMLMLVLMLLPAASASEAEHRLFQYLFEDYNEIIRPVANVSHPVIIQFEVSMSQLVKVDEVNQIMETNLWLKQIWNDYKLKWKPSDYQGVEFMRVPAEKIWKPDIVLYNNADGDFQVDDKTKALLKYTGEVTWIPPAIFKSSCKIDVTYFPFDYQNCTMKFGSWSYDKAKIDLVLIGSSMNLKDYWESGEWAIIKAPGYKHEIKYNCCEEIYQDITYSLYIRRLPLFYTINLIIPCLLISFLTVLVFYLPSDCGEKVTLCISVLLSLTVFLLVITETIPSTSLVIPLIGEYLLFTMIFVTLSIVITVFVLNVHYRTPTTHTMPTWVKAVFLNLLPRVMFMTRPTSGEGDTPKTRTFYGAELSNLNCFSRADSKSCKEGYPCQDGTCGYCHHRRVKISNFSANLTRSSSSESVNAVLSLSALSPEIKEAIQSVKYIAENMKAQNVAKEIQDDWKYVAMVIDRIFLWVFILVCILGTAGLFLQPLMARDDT
Sequence of Nicotinic acetylcholine receptor alpha6/alpha3/beta2/beta3 (P12390 whole entry): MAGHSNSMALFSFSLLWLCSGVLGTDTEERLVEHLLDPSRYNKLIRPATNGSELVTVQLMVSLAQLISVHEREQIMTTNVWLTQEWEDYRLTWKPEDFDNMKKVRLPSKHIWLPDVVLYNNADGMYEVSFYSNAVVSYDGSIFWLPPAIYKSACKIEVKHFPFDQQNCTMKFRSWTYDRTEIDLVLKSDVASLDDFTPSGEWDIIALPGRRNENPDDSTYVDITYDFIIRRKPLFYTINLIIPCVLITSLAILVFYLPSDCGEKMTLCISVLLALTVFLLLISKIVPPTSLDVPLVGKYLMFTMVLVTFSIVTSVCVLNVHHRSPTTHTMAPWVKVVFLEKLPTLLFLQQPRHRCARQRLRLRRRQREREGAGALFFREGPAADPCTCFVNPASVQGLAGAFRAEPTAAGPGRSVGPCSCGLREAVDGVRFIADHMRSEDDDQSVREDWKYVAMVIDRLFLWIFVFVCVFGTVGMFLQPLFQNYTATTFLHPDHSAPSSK
Sequence of Nicotinic acetylcholine receptor alpha6/alpha3/beta2/beta3 (P12391 whole entry): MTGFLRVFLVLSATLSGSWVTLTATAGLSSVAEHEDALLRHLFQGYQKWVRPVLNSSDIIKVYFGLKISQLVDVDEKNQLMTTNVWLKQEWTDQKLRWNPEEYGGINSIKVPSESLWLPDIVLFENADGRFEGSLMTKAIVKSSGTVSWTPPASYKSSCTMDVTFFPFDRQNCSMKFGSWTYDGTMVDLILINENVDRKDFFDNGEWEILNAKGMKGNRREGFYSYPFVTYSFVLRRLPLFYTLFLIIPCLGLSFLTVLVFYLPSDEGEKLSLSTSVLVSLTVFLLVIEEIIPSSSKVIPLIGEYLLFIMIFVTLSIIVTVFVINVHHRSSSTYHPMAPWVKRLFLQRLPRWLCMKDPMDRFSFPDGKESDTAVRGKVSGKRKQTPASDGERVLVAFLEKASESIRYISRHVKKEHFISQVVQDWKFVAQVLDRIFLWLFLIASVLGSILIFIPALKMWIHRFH
Sequence of Nicotinic acetylcholine receptor alpha6/alpha3/beta2/beta3 (P43143 whole entry): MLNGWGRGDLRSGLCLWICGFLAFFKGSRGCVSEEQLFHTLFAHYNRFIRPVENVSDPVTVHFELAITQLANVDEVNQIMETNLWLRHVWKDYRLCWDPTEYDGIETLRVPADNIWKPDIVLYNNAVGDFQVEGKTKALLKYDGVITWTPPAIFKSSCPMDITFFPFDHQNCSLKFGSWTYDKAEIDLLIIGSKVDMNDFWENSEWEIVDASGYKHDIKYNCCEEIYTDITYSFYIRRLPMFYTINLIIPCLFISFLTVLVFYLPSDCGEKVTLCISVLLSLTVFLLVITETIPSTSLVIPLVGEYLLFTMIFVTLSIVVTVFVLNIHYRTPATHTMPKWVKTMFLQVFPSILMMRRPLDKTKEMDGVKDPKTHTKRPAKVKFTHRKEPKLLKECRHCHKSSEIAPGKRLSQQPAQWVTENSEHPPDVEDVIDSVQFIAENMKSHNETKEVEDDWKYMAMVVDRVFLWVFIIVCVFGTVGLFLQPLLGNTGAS
Sequence of Neuronal acetylcholine receptor subunit alpha-7 (Rattus norvegicus) (Q05941 whole entry): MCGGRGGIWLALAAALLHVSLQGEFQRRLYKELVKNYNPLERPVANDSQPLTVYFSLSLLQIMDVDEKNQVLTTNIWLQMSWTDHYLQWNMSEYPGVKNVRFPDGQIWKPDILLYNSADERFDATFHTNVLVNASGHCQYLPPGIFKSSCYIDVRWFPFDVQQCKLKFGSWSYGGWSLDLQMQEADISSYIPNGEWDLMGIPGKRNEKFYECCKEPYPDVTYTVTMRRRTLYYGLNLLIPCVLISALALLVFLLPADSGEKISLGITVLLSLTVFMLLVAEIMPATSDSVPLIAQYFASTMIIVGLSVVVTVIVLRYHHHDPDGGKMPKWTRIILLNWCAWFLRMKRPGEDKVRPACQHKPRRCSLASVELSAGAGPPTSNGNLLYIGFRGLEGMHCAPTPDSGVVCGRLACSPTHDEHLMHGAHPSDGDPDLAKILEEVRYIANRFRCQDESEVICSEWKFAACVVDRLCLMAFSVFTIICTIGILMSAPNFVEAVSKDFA

SMILES: CC[C@H](C)[C@@H]1NC(=O)[C@H](CCC(=O)O)NC(=O)[C@@H]2CCCN2C(=O)[C@H](Cc2cnc[nH]2)NC(=O)[C@H](CC(N)=O)NC(=O)[C@H](C(C)C)NC(=O)[C@H](CC(N)=O)NC(=O)[C@@H]2CSSC[C@H](NC(=O)CN)C(=O)N[C@@H](CSSC[C@@H](C(N)=O)NC1=O)C(=O)N[C@@H](CO)C(=O)N[C@@H](Cc1cnc[nH]1)C(=O)N1CCC[C@H]1C(=O)N[C@@H](C(C)C)C(=O)N2 (H-GCCSHPVCNVNHPEIC-NH2; disulfide 2-8, 3-16)
- IC50 [1]: > 10 µM
- IC50 [2]: 0.135 µM
- inhibition [3]: 82%
- Ratio IC50 [4]: > 20000
- Activity [5]: 6%
- Ratio IC50 [6]: > 10000
- Ratio IC50 [7]: > 20000
- Ratio IC50 [8]: > 20000
- inhibition [9]: 98%
- IC50 [10]: 4.01 µM
- inhibition [11]: 76%
- Ratio IC50 [12]: > 50000
- Ratio IC50 [13]: > 20000
- Ratio IC50 [14]: > 50000
- IC50 [15]: > 10 µM
- Ratio IC50 [16]: 675
- IC50 [17]: > 10 µM
- inhibition [18]: 81%
- IC50 [19]: > 10 µM
- Ratio IC50 [20]: 489
- Ratio IC50 [21]: > 50000
- IC50 [22]: > 10 µM
- Ratio IC50 [23]: 895
- IC50 [24]: 0.111 µM
- Activity [25]: 2%
- IC50 [26]: > 10 µM
